Source: ChEMBL document CHEMBL1687745 (Antimicrob Agents Chemother, 2009)
≈ marks a conversion by molar mass, not a printed value. Calls of active or inactive are those of the source. The calls are words filed in the database; no cut-off is given here.

Key:
Brevibacillus brevis = assay: Antimicrobial activity against Bacillus brevis clinical isolate by broth microdilution method; type: functional
Method in brief: (§1)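 Broth microdilution. Log-phase cultures (5 × 10^5 CFU/ml) seeded in 96-well plates with compound from 0 to 20 µM or 1% DMSO control. Incubated at 37°C for 16 to 20 h. Growth read as absorbance at 600 nm.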

Pseudomonas aeruginosa = assay: Antimicrobial activity against Pseudomonas aeruginosa PAO1 by broth microdilution method; type: functional; method in brief: as §1
Bacillus anthracis [1] = assay: Protection against Bacillus anthracis Sterne spores induced cell death in mouse J774A1 cells assessed as dead cells at 10 uM by Sytox green dye staining assay relative to untreated control; type: functional, J774.A1
Bacillus anthracis [2] = assay: microbe, parasite or virus in culture; conditions: Ames
Bacillus anthracis [3] = assay: Antimicrobial activity against Bacillus anthracis Ames by broth microdilution method in presence of 10% fetal calf serum; type: functional
Burkholderia mallei = assay: Antimicrobial activity against Burkholderia mallei ATCC 23344 by broth microdilution method; type: functional
Bacillus subtilis [4] = assay: Inhibition of DNA synthesis in Bacillus subtilis BD54 at 5 X MIC by [3H]thymidine incorporation assay; type: functional, organism-based
Method in brief: (§2)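 Precursors were [methyl-3H]thymidine (DNA), [5-3H]uridine (RNA), L-[4,5-3H]leucine (protein) and N-acetyl-D-[1-3H]glucosamine (cell wall). Samples taken over time, precipitated with equal volume of ice-cold 20% TCA, filtered on glass fibre, and counted. cpm plotted against time.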

Enterococcus faecalis [5] = assay: Antimicrobial activity against Enterococcus faecalis 29212 clinical isolate by broth microdilution method; type: functional
Bacillus anthracis [6] = assay: Antimicrobial activity against Bacillus anthracis Vollum clinical isolate by broth microdilution method; type: functional
[7] = tested on: Mycolicibacterium smegmatis; assay: Antimicrobial activity against Mycobacterium smegmatis 700009 by broth microdilution method; type: functional; method in brief: as §1
Bacillus licheniformis = assay: Antimicrobial activity against Bacillus licheniformis clinical isolate by broth microdilution method; type: functional
[8] = Cytotoxicity against human HeLa cells after 3 days by MTS assay in presence of 10% fetal calf serum; type: cell-based
Bacillus anthracis [9] = assay: microbe, parasite or virus in culture; conditions: Ames; remark: listed apart in the source
Klebsiella pneumoniae = assay: Antimicrobial activity against Klebsiella pneumoniae 5657 by broth microdilution method; type: functional; method in brief: as §1
[10] = tested on: Mycolicibacterium smegmatis; assay: Antimicrobial activity against Mycobacterium smegmatis 35798 by broth microdilution method; type: functional; method in brief: as §1
Bacillus subtilis [11] = assay: Inhibition of cell wall synthesis in Bacillus subtilis BD54 at 5 X MIC by N-acetyl-D-[1-3H] glucosamine incorporation assay; type: functional; method in brief: as §2
Bacillus anthracis [12] = assay: Inhibition of spore germination in Bacillus anthracis Sterne spores at MIC after 4 hrs; type: functional, organism-based
Staphylococcus aureus [13] = assay: Antimicrobial activity against Staphylococcus aureus by broth microdilution method; type: functional; method in brief: as §1
Yersinia pestis = assay: Antimicrobial activity against Yersinia pestis by broth microdilution method; type: functional
Bacillus anthracis [14] = assay: Antimicrobial activity against Bacillus anthracis Sterne spores by broth microdilution method; type: functional
Staphylococcus aureus [15] = assay: Antimicrobial activity against methicillin-resistant Staphylococcus aureus clinical isolate by broth microdilution method; type: functional
Bacillus anthracis [16] = assay: Protection against Bacillus anthracis Sterne spores induced cell death in mouse J774A1 cells assessed as live viable cells at 10 uM by Sytox green dye staining assay relative to untreated control; type: functional, J774.A1
Escherichia coli = assay: Antimicrobial activity against Escherichia coli J53 clinical isolate by broth microdilution method; type: functional
Bacillus subtilis [17] = assay: Antimicrobial activity against Bacillus subtilis clinical isolate by broth microdilution method; type: functional
Burkholderia cepacia = assay: Antimicrobial activity against Burkholderia cepacia clinical isolate by broth microdilution method; type: functional; method in brief: as §1
Enterococcus faecium = assay: Antimicrobial activity against vancomycin-resistant Enterococcus faecium B42762 by broth microdilution method; type: functional
Enterococcus faecalis [18] = assay: Antimicrobial activity against vancomycin-resistant Enterococcus faecalis ATCC 51575 by broth microdilution method; type: functional
HeLa = assay: Effect on cell membrane integrity in human HeLa cells assessed as lactate dehydrogenase release at 32 times MIC against Staphylococcus aureus by CytoTox ONE homogenous membrane integrity assay; type: cell-based
Method in brief: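 Confluent HeLa cells in DMEM treated for 1 h with a range of compound concentrations, 1% DMSO final. […] LDH activity in the supernatant measured by a membrane-integrity kit.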

Bacillus subtilis [19] = assay: Inhibition of RNA synthesis in Bacillus subtilis BD54 at 5 X MIC by [5-3H]uridine incorporation assay; type: functional; method in brief: as §2
Bacillus pumilus = assay: Antimicrobial activity against Bacillus pumilus clinical isolate by broth microdilution method; type: functional; method in brief: as §1
Staphylococcus aureus [20] = assay: Antimicrobial activity against Staphylococcus aureus ATCC 25923 by broth microdilution method; type: functional; method in brief: as §1
Staphylococcus aureus [21] = assay: Antimicrobial activity against methicillin-resistant Staphylococcus aureus 1094 by broth microdilution method; type: functional
Bacillus anthracis [22] = assay: Antimicrobial activity against Bacillus anthracis Sterne vegetative cells by broth microdilution method; type: functional
Priestia megaterium = assay: Antimicrobial activity against Bacillus megaterium clinical isolate by broth microdilution method; type: functional
[23] = tested on: Burkholderia pseudomallei; assay: Antimicrobial activity against Burkholderia pseudomallei DD503 by broth microdilution method; type: functional
Enterococcus faecalis [24] = assay: Antimicrobial activity against Enterococcus faecalis clinical isolate by broth microdilution method; type: functional; method in brief: as §1
[25] = tested on: Mycolicibacterium smegmatis; assay: Antimicrobial activity against Mycobacterium smegmatis 19420 by broth microdilution method; type: functional; method in brief: as §1
[26] = tested on: Burkholderia thailandensis; assay: Antimicrobial activity against Burkholderia thailandensis by broth microdilution method; type: functional

**Q.** Which MIC (Brevibacillus brevis) does the source give for `c1cc2cc(-c3ccc4cc(C5=NCCN5)[nH]c4c3)[nH]c2cc1C1=NCCN1` here?
**A.** 0.3 µg/mL (≈ 0.814 µM)

**Q.** And the MIC (Pseudomonas aeruginosa)?
**A.** 25 µg/mL (≈ 67.9 µM)

**Q.** And the Activity (Bacillus anthracis [1])?
**A.** 11%

**Q.** And the MBC (Bacillus anthracis [2])?
**A.** 2.2 µg/mL (≈ 5.97 µM)

**Q.** And the MIC (Bacillus anthracis [2])?
**A.** 1.1 µg/mL (≈ 2.99 µM)

**Q.** What about the MIC (Bacillus anthracis [3]) of the same molecule?
**A.** 0.3 µg/mL

**Q.** What about the MIC (Burkholderia mallei) of the same molecule?
**A.** 1.8 µg/mL (≈ 4.89 µM)

**Q.** What about the inhibition (Bacillus subtilis [4]) of the same molecule?
**A.** Active

**Q.** And the MIC (Enterococcus faecalis [5])?
**A.** 0.3 µg/mL (≈ 0.814 µM)

**Q.** What about the MBC (Bacillus anthracis [6]) of the same molecule?
**A.** 1.1 µg/mL (≈ 2.99 µM)

**Q.** What about the MIC (Bacillus anthracis [6]) of the same molecule?
**A.** 0.6 µg/mL (≈ 1.63 µM)

**Q.** And the MIC [7]?
**A.** 0.3 µg/mL (≈ 0.814 µM)

**Q.** What about the MIC (Bacillus licheniformis) of the same molecule?
**A.** 2.2 µg/mL (≈ 5.97 µM)

**Q.** And the CC50 at 72 h [8]?
**A.** 33 µg/mL

**Q.** What about the MBC (Bacillus anthracis [9]) of the same molecule?
**A.** 0.5 µg/mL (≈ 1.36 µM)

**Q.** What about the MIC (Bacillus anthracis [9]) of the same molecule?
**A.** 0.3 µg/mL (≈ 0.814 µM)

**Q.** What about the MIC (Klebsiella pneumoniae) of the same molecule?
**A.** 0.4 µg/mL (≈ 1.09 µM)

**Q.** And the MIC [10]?
**A.** < 0.1 µg/mL

**Q.** And the “inhibition (INH)” value (Bacillus subtilis [11])?
**A.** 40%

**Q.** What about the inhibition (Bacillus anthracis [12]) of the same molecule?
**A.** inactive

**Q.** And the MIC (Staphylococcus aureus [13])?
**A.** 1.1 µg/mL (≈ 2.99 µM)

**Q.** And the MIC (Yersinia pestis)?
**A.** 7.4 µg/mL (≈ 20.1 µM)

**Q.** What about the MIC (Bacillus anthracis [14]) of the same molecule?
**A.** 0.6 µg/mL (≈ 1.63 µM)

**Q.** What about the MIC (Staphylococcus aureus [15]) of the same molecule?
**A.** 2.2 µg/mL (≈ 5.97 µM)

**Q.** And the Activity (Bacillus anthracis [16])?
**A.** 89%

**Q.** And the MIC (Escherichia coli)?
**A.** 1.1 µg/mL (≈ 2.99 µM)

**Q.** And the MIC (Bacillus subtilis [17])?
**A.** 0.6 µg/mL (≈ 1.63 µM)

**Q.** What about the MIC (Burkholderia cepacia) of the same molecule?
**A.** 4.4 µg/mL (≈ 11.9 µM)

**Q.** What about the MIC (Enterococcus faecium) of the same molecule?
**A.** 0.2 µg/mL (≈ 0.543 µM)

**Q.** What about the MIC (Enterococcus faecalis [18]) of the same molecule?
**A.** 0.5 µg/mL (≈ 1.36 µM)

**Q.** And the Activity (HeLa)?
**A.** Non-toxic

**Q.** And the “inhibition (INH)” value (Bacillus subtilis [19])?
**A.** 40%

**Q.** And the MIC (Bacillus pumilus)?
**A.** 0.1 µg/mL (≈ 0.271 µM)

**Q.** What about the MIC (Staphylococcus aureus [20]) of the same molecule?
**A.** 0.3 µg/mL (≈ 0.814 µM)

**Q.** What about the MIC (Staphylococcus aureus [21]) of the same molecule?
**A.** 0.3 µg/mL (≈ 0.814 µM)

**Q.** What about the MIC (Bacillus anthracis [22]) of the same molecule?
**A.** 1.1 µg/mL (≈ 2.99 µM)

**Q.** And the MIC (Priestia megaterium)?
**A.** 0.6 µg/mL (≈ 1.63 µM)

**Q.** And the MIC [23]?
**A.** 1.8 µg/mL (≈ 4.89 µM)

**Q.** And the MIC (Enterococcus faecalis [24])?
**A.** 2.2 µg/mL (≈ 5.97 µM)

**Q.** What about the MIC [25] of the same molecule?
**A.** 0.2 µg/mL (≈ 0.543 µM)

**Q.** And the MIC [26]?
**A.** 18 µg/mL (≈ 48.9 µM)
